Here are results for seven compounds from ChEMBL document CHEMBL1122314, “Acute effects of alkylating agents on canine renal function: specifically designed synthetic maleimides” (J Med Chem, 1983).

Series [1] is described as follows: Half life period with Glutathione (GSH); activity expressed in terms of rx, no rx means no reaction. It is filed as ADME.
Series [2] can be described thus: Half life period with L-Lys; activity expressed in terms of rx, no rx means no reaction. It is filed as ADME.
For series [3], the system named is Canis familiaris. The series is described as follows: The changes in canine renal function that were monitored over the 2-h interval following 20 umol/kg renal arterial administration; no change. It is filed as functional, organism-based. The settings on record: Canis lupus familiaris.
The test system of series [4] is Canis familiaris. The series is described as follows: The changes in canine renal function that were monitored over the 2-h interval following 73 umol/kg intravenous administration. It is filed as functional, Canis lupus familiaris. The method in brief: (§1)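 Dogs received the maleimide into the jugular vein at 73.0 or 146 µmol/kg over 10 min, dissolved in 0.9% saline with an equivalent amount of NaHCO3. Urine was collected in 10-min periods for 2 h. Read-outs were urine flow, urinary pH, GFR (inulin clearance), and Na, K (flame photometry) and Cl excretion. Each value is the change from the immediately preceding pretreatment period, analysed by Dunnett's test.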

The test system of series [5] is Canis familiaris. The series is described as follows: The changes in canine renal function that were monitored over the 2-h interval following 20 umol/kg renal arterial administration; NC=no change. It is filed as functional, organism-based. The settings on record: Canis lupus familiaris.
Series [6] deals with Canis familiaris. The series is described as follows: The changes in canine renal function that were monitored over the 2-h interval following 146 umol/kg intravenous administration. It is filed as functional, Canis lupus familiaris. The method in brief: as §1

Activity calls are given as the source filed them. The calls are words filed in the database; no cut-off is given here.

With `CC1=C(C)C(=O)N(c2ccc(C(=O)NCC(=O)O)cc2)C1=O`, the T1/2 entry in series [1] and in series [2] was “No RX” in each case. The Change entry with Canis familiaris [3] is “inactive”.

With `O=C(O)CNC(=O)c1ccc(N2C(=O)C=CC2=O)cc1`, the Change in the series with Canis familiaris [4] is listed as about -5. For the same compound, the Change entry in the series with Canis familiaris [5] was “inactive”.

On to `O=C(O)c1ccc(N2C(=O)C=CC2=O)cc1`, for which the Change entry in the series on Canis familiaris [3] was “inactive”.

Take `CC1=C(C)C(=O)N(c2ccc(C(=O)O)cc2)C1=O`: the Change entry in the series on Canis familiaris [3] is “inactive”.

Turning to `CC1=CC(=O)N(c2ccc(C(=O)O)cc2)C1=O`, the Change entry with Canis familiaris [3] was “inactive”.

For `CC1=CC(=O)N(c2ccc(C(=O)NCC(=O)O)cc2)C1=O`, in the series with Canis familiaris [3], the Change entry is “inactive”.

For `CC1=CC(=O)N(c2ccc(C(=O)O)cc2C)C1=O`, the Change in the series with Canis familiaris [6] is listed as 5. In addition, in the series on Canis familiaris [3], the Change result is “inactive”.
